Tests used:
[1] = tested on: KB; test: Cytotoxicity against human KB cells assessed as growth inhibition at 10 '-6 M after 72 hrs by MTS assay; assay type: functional; settings: read-out: GI
Summary of the method: (§1)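 Cells seeded at 600 per well, dosed 24 h later from DMSO stocks over 0.5 nM–10 µM (DMSO 1% final in controls). KB was grown in D-MEM with 10% fetal calf serum; HL60 in complete RPMI. After 72 h, MTS was added for 3 h at 37 °C and A490 read. Inhibition % = (1 − OD treated/OD control) × 100, in triplicate; IC50 runs were in duplicate.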

[2] = tested on: HL-60; test: Induction of apoptosis in human HL60 cells assessed as late apoptotic cells at 100 nM after 24 hrs using annexin-V-PE/7-AAD staining by flow cytometry analysis (reference value: 0.8 %); assay type: functional
[3] = tested on: HL-60; test: Induction of apoptosis in human HL60 cells assessed as viable cells at 100 nM after 24 hrs using annexin-V-PE/7-AAD staining by flow cytometry analysis (reference value: 90.8 %); assay type: functional; settings: HL-60, 24 h, read-out: Activity
[4] = tested on: HL-60; test: Cell cycle arrest in human HL60 cells assessed as accumulation at S phase at 100 nM after 48 hrs by propidium iodide based flow cytometry analysis (reference value: 20.9 %); assay type: functional
[5] = tested on: HL-60; test: Cell cycle arrest in human HL60 cells assessed as accumulation at Sub G1 phase at 100 nM after 24 hrs by propidium iodide based flow cytometry analysis (reference value: 2.3 %); assay type: functional
[6] = tested on: HL-60; test: Cell cycle arrest in human HL60 cells assessed as accumulation at G0/G1 phase at 100 nM after 48 hrs by propidium iodide based flow cytometry analysis (reference value: 51.2 %); assay type: functional
[7] = organism: Ovis aries; test: Ratio of compound IC50 to DPPT IC50 for sheep brain tubulin
Summary of the method: (§2)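 Microtubule protein was purified from sheep brain by two assembly/disassembly cycles (37 °C/0 °C) in 100 mM MES pH 6.6, 1 mM EGTA, 0.5 mM MgCl2. Compound in DMSO (1 µL) was added to 150 µL microtubule solution, incubated 10 min at 37 °C then 5 min at 0 °C, and turbidity read at 350 nm. Single tests were at ~2 × 10^-5 M; IC50 was also expressed relative to deoxypodophyllotoxin IC50.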

[8] = tested on: HL-60; test: Cytotoxicity against human HL60 cells assessed as growth inhibition after 72 hrs by MTS assay; settings: HL-60, 72 h
[9] = Inhibition of sheep brain tubulin polymerization after 10 mins by turbidimetry analysis; design: species or system Ovis aries; summary of the method: as §2
[10] = tested on: HL-60; test: Cell cycle arrest in human HL60 cells assessed as accumulation at G2/M phase at 100 nM after 48 hrs by propidium iodide based flow cytometry analysis (reference value: 23.9 %); assay type: functional
[11] = tested on: HL-60; test: Cell cycle arrest in human HL60 cells assessed as accumulation at S phase at 100 nM after 24 hrs by propidium iodide based flow cytometry analysis (reference value: 22.3 %); assay type: functional
[12] = tested on: HL-60; test: Cell cycle arrest in human HL60 cells assessed as accumulation at G2/M phase at 100 nM after 24 hrs by propidium iodide based flow cytometry analysis (reference value: 24.8 %); assay type: functional
[13] = tested on: HL-60; test: Cell cycle arrest in human HL60 cells assessed as accumulation at G0/G1 phase at 100 nM after 24 hrs by propidium iodide based flow cytometry analysis (reference value: 50.6 %); assay type: functional
[14] = tested on: HL-60; test: Induction of apoptosis in human HL60 cells assessed as late apoptotic cells at 100 nM after 48 hrs using annexin-V-PE/7-AAD staining by flow cytometry analysis (reference value: 0.6 %); assay type: functional
[15] = tested on: HL-60; test: Induction of apoptosis in human HL60 cells assessed as early apoptotic cells at 100 nM after 48 hrs using annexin-V-PE/7-AAD staining by flow cytometry analysis (reference value: 14.7 %); assay type: functional
[16] = tested on: HL-60; test: Cell cycle arrest in human HL60 cells assessed as accumulation at Sub G1 phase at 100 nM after 48 hrs by propidium iodide based flow cytometry analysis (reference value: 4 %); assay type: functional
[17] = tested on: HL-60; test: Induction of apoptosis in human HL60 cells assessed as viable cells at 100 nM after 48 hrs using annexin-V-PE/7-AAD staining by flow cytometry analysis (reference value: 83.9 %); assay type: functional; settings: HL-60, 48 h, read-out: Activity
[18] = tested on: HL-60; test: Induction of apoptosis in human HL60 cells assessed as early apoptotic cells at 100 nM after 24 hrs using annexin-V-PE/7-AAD staining by flow cytometry analysis (reference value: 7.5 %); assay type: functional
[19] = tested on: HL-60; test: Cytotoxicity against human HL60 cells after 72 hrs by MTS assay; assay type: functional, cell-based; settings: HL-60, 72 h; summary of the method: as §1
[20] = organism: Ovis aries; test: Inhibition of sheep brain tubulin polymerization at 2 x 10 '-5 M after 10 mins by turbidimetry; summary of the method: as §2
[21] = tested on: KB; test: Cytotoxicity against human KB cells after 72 hrs by MTS assay; assay type: functional, cell-based; summary of the method: as §1
[22] = tested on: HL-60; test: Cell cycle arrest in human HL60 cells assessed as accumulation at G0/G1 phase at 20 nM after 48 hrs by propidium iodide based flow cytometry analysis (reference value: 51.2 %); assay type: functional
[23] = tested on: HL-60; test: Cell cycle arrest in human HL60 cells assessed as accumulation at G2/M phase at 20 nM after 24 hrs by propidium iodide based flow cytometry analysis (reference value: 24.8 %); assay type: functional
[24] = tested on: HL-60; test: Cell cycle arrest in human HL60 cells assessed as accumulation at G2/M phase at 20 nM after 48 hrs by propidium iodide based flow cytometry analysis (reference value: 23.9 %); assay type: functional
[25] = tested on: HL-60; test: Cell cycle arrest in human HL60 cells assessed as accumulation at Sub G1 phase at 20 nM after 48 hrs by propidium iodide based flow cytometry analysis (reference value: 4 %); assay type: functional
[26] = tested on: HL-60; test: Cell cycle arrest in human HL60 cells assessed as accumulation at S phase at 20 nM after 24 hrs by propidium iodide based flow cytometry analysis (reference value: 22.3 %); assay type: functional
[27] = tested on: HL-60; test: Cell cycle arrest in human HL60 cells assessed as accumulation at S phase at 20 nM after 48 hrs by propidium iodide based flow cytometry analysis (reference value: 20.9 %); assay type: functional
[28] = tested on: HL-60; test: Cell cycle arrest in human HL60 cells assessed as accumulation at Sub G1 phase at 20 nM after 24 hrs by propidium iodide based flow cytometry analysis (reference value: 2.3 %); assay type: functional
[29] = tested on: HL-60; test: Cell cycle arrest in human HL60 cells assessed as accumulation at G0/G1 phase at 20 nM after 24 hrs by propidium iodide based flow cytometry analysis (reference value: 50.6 %); assay type: functional

COc1ccc(-c2coc3c(OC)c(OC)c(OC)c(O)c3c2=O)cc1[N+](=O)[O-]
inhibition of growth at 1 µM [1]: 18%

COc1ccc(-c2cc(=O)c3c(OC)c(OC)c(OC)c(OC)c3o2)cc1N
inhibition of growth at 1 µM [1]: 6%

COc1ccc(/C=C2\Oc3c(cc(OC)c(OC)c3OC)C2=O)c(O)c1O
Activity [2]: 1.9% | viability at 0.1 µM [3]: 84.1% | Activity [4]: 28.2% | Activity [5]: 14% | Activity [6]: 31.4% | Ratio IC50 [7]: 4 | IC50 [8]: 100 µM | IC50 [9]: 8.6 µM | Activity [10]: 17.2% | Activity [11]: 23.7% | Activity [12]: 52.5% | Activity [13]: 9.8% | Activity [14]: 0.8% | Activity [15]: 21.1% | Activity [16]: 23.2% | viability at 0.1 µM [17]: 77.1% | Activity [18]: 12.9%

COc1ccc(/C=C2\Oc3c(OC)c(OC)c(OC)c(O)c3C2=O)cc1N
inhibition of growth at 1 µM [1]: 0%

COc1ccc(/C=C2\Oc3c(OC)c(OC)c(OC)c(OC)c3C2=O)cc1N
inhibition of growth at 1 µM [1]: 0%

COc1cc(OC)c(/C=C2\Oc3c(OC)c(OC)c(OC)c(O)c3C2=O)cc1N
inhibition of growth at 1 µM [1]: 0%

COc1ccc(/C=C/C(=O)c2c(O)c(OC)c(OC)c(OC)c2OC)cc1N
inhibition of growth at 1 µM [1]: 11%

COc1ccc(-c2cc(=O)c3c(O)c(OC)c(OC)c(OC)c3o2)cc1N
inhibition of growth at 1 µM [1]: 96%

COc1ccc(/C=C2\Oc3c(cc(OC)c(OC)c3OC)C2=O)cc1N
Activity [2]: 1.5% | viability at 0.1 µM [3]: 85.4% | Activity [4]: 22.5% | IC50 [19]: 180 nM | Activity [5]: 13.9% | Activity [6]: 42.6% | inhibition [20]: 33% | IC50 [21]: 400 nM | Activity [10]: 20.8% | Activity [11]: 18.7% | Activity [12]: 28.4% | Activity [13]: 39% | Activity [14]: 1.1% | Activity [15]: 16.4% | Activity [16]: 14% | viability at 0.1 µM [17]: 81.7% | Activity [18]: 12.1% | inhibition of growth at 1 µM [1]: 98%

COc1ccc(-c2coc3c(OC)c(OC)c(OC)c(O)c3c2=O)cc1N
inhibition of growth at 1 µM [1]: 0%

COc1ccc(/C=C2\Oc3c(OC)c(OC)c(OC)c(O)c3C2=O)cc1[N+](=O)[O-]
inhibition of growth at 1 µM [1]: 0%

COc1ccc(C2COc3c(OC)c(OC)c(OC)c(O)c3C2=O)cc1N (configuration not stated)
inhibition of growth at 1 µM [1]: 4%

COc1cccc2c1C(=O)c1c(O)c3c(c(O)c1C2=O)C[C@@](O)(C(=O)CO)C[C@@H]3O[C@H]1C[C@H](N)[C@H](O)[C@H](C)O1 [DOXORUBICIN]
Activity [2]: 0.9% | viability at 0.1 µM [3]: 81% | Activity [14]: 1.9% | Activity [15]: 68% | viability at 0.1 µM [17]: 29.8% | Activity [18]: 17.8%

COc1cc([C@@H]2c3cc4c(cc3C[C@H]3COC(=O)[C@@H]32)OCO4)cc(OC)c1OC [DESOXYPODOPHYLLOTOXIN]
Activity [22]: 23.5% | Activity [23]: 57.6% | Activity [24]: 29.8% | Activity [25]: 34.1% | Activity [26]: 9.5% | Activity [27]: 37.7% | Activity [28]: 7.7% | Activity [29]: 25.2%

COc1cc(OC)c(/C=C2\Oc3c(cc(OC)c(OC)c3OC)C2=O)cc1N
inhibition [20]: 12% | inhibition of growth at 1 µM [1]: 0%

COc1ccc(/C=C2\Oc3c(cc(OC)c(OC)c3OC)C2=O)cc1[N+](=O)[O-]
inhibition [20]: 12% | inhibition of growth at 1 µM [1]: 0%

COc1ccc(/C=C2\Oc3c(OC)c(O)c(OC)c(OC)c3C2=O)cc1N
inhibition of growth at 1 µM [1]: 0%

COc1ccc(-c2oc3c(OC)c(OC)c(OC)cc3c(=O)c2OC)cc1N
inhibition of growth at 1 µM [1]: 84%

COc1ccc(-c2oc3c(OC)c(OC)c(OC)c(OC)c3c(=O)c2OC)cc1N
inhibition of growth at 1 µM [1]: 17%

COc1ccc(/C=C2\Oc3c(cc(OC)c(OC)c3OC)C2=O)cc1O
Activity [2]: 1.1% | viability at 0.1 µM [3]: 81.1% | Activity [4]: 25.6% | IC50 [19]: 120 nM | Activity [5]: 14.4% | Activity [6]: 35.1% | inhibition [20]: 21% | IC50 [21]: 110 nM | Activity [10]: 18.2% | Activity [11]: 20.6% | Activity [12]: 24.7% | Activity [13]: 40.3% | Activity [14]: 1.1% | Activity [15]: 24.9% | Activity [16]: 21.1% | viability at 0.1 µM [17]: 73.3% | Activity [18]: 16.8% | inhibition of growth at 1 µM [1]: 100%

COc1ccc(-c2oc3c(OC)c(OC)c(OC)c(O)c3c(=O)c2OC)cc1N
Activity [2]: 2.1% | viability at 0.1 µM [3]: 74.2% | Activity [4]: 26.5% | IC50 [19]: 55 nM | Activity [5]: 8.9% | Activity [6]: 33.1% | Ratio IC50 [7]: 4 | IC50 [9]: 9 µM | Activity [10]: 21.3% | Activity [11]: 17.5% | Activity [12]: 33.3% | Activity [13]: 40.3% | Activity [14]: 1.9% | Activity [15]: 41% | Activity [16]: 19.1% | viability at 0.1 µM [17]: 56.3% | Activity [18]: 22.8% | inhibition of growth at 1 µM [1]: 99%

From ChEMBL document CHEMBL1938313, “Influence of the skeleton on the cytotoxicity of flavonoids” (Bioorg Med Chem, 2012)
